Results from ChEMBL document CHEMBL1132241, “Novel multidrug resistance reversal agents” (J Med Chem, 1999).

Assays:
Mus musculus [1] = assay: Percent increase in mean life span relative to treatment with an equivalent dose of vincristine alone at 50 mg/kg in mice with vincristine-resistantmurine leukemia P388/VCR cells; assay type: functional
Procedure, shortened: (§1)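 CDF1 mice were implanted ip with 1 × 10^6 P388/VCR cells. Agent and 0.2 mg/kg vincristine were given simultaneously ip once daily, days 1–7. Mean survival over up to 30 days was compared with vincristine alone at an equivalent dose, giving % increase in life span. Student t-test was applied to mean survival time.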

Mus musculus [2] = assay: Percent tumor growth inhibition against human epidermoid carcinoma KB/8.5 implanted subcutaneously in mice at 25 mg/kg of compound along with 8 mg/kg (DOX ) was determined; assay type: functional
Procedure, shortened: (§2)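 Athymic nude mice bearing sc KB/8.5 tumors (8×10^6 cells, colchicine withdrawn for two passages), grouped at 100–300 mg tumor mass, 5–10 mice/group. Doxorubicin 8 mg/kg given once iv; reversal agent or placebo given sc 2 h before and 2 h after. Tumor mass on day 14 used for relative tumor growth versus doxorubicin alone; Student t-test on log RTG.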

Mus musculus [3] = assay: Percent increase in mean life span in mice infected with leukemia P388/VCR, at 50 mg/Kg dose; assay type: functional
Procedure, shortened: (§3)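 CDF1 mice (groups of 10–15) were implanted ip with 1 × 10^6 P388/VCR cells. Agent plus 0.2 mg/kg vincristine were given together ip once daily on days 1–7, starting 1 day post-implant, in cremophor/ethanol or propylene glycol/ethanol vehicle. Survival was recorded to 30 days. Result is the % increase in mean life span versus placebo control.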

Mus musculus [4] = assay: Relative tumor growth inhibition against human epidermoid carcinoma KB/8.5 implanted subcutaneously only in mice at 8 mg/kg (DOX); assay type: functional; settings: route subcutaneous
Procedure, shortened: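 KB/8.5 cells grown in RPMI 1640 with 5% fetal calf serum plus colchicine (10 ng/mL), which was removed for two passages. 8 × 10^6 cells were then implanted sc in athymic nude mice. At 100-300 mg tumor mass, mice were grouped 5-10/group. Doxorubicin was given as a single iv dose (8 mg/kg). Tumor mass was measured on day 14, and relative growth was compared with saline control.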

S1B1-20 [5] = assay: In vitro concentration required to inhibit tumor activity on subclone of human colon carcinoma cells (S1-B1-20) resistant to bisantrene; assay type: functional, cell-based
Procedure, shortened: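 S1-B1-20 cells (S1 clone of LS 174 T, selected in bisantrene over 12–16 weeks) plated at 20 000 cells/well with or without 20 μM bisantrene, plus test agent 0.1–80 μM from DMSO stock (final DMSO ≤0.1%). 3 days, 37 °C, 7% CO2. Survival by sulforhodamine B at 540 nm. IC50 from best-fit curve of difference score (survival alone minus survival with bisantrene) at 50; 2–4 sets of measurements.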

S1B1-20 [6] = assay: (§4) In vitro concentration at which 50% of human colon carcinoma cells (S1-B1-20) resistant to bisantrene have survived; assay type: ADME, cell-based; settings: s1b1-20, read-out: LD50 (the source's name)
Procedure, shortened: (§5)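 S1-B1-20 cells (LS 174 T-derived S1 clone selected in bisantrene over 12–16 weeks), trypsinized, 20 000 cells/well. Test agent alone in DMSO (≤0.1% final), 0.1–80 µM, 3 days at 37 °C, 7% CO2. Survival by sulforhodamine B read at 540 nm versus untreated cells. Two to four measurement sets were made, and the value is the concentration giving 50% survival from a best-fit curve.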

Mus musculus [7] = assay: Percent increase in mean life span when 0.2 mg/kg vincristine was administered ip once daily on days 1-7, in mice infected with leukemia P388/VCR; assay type: functional; set-up: concentration or dose not given beside the values; settings: route intraperitoneal
Procedure, shortened: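 CDF1 mice bearing ip P388/VCR (1 × 10^6 cells) received 0.2 mg/kg vincristine ip once daily on days 1–7. Mean survival to 30 days was expressed as % increase in life span relative to placebo control.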

Mus musculus [8] = assay: Percent tumor growth inhibition against human epidermoid carcinoma KB/8.5 implanted subcutaneously in mice at 100 mg/kg of compound along with 8 mg/kg (DOX ) was determined; assay type: functional; procedure, shortened: as §2
Mus musculus [9] = assay: Percent increase in mean life span relative to treatment with an equivalent dose of vincristine alone at 12.5 mg/kg in mice with vincristine-resistantmurine leukemia P388/VCR cells; assay type: functional; procedure, shortened: as §1
[10] = Partition coefficient (logP); assay type: physicochemical; settings: octanol/water; read-out: logP
Mus musculus [11] = assay: Percent increase in mean life span in mice infected with leukemia P388/VCR, at 12.5 mg/Kg dose; assay type: functional; procedure, shortened: as §3
[12] = as §4; assay type: ADME, cell-based, S1B1-20; settings: S1-B1-20 human colon carcinoma cells resistant to bisantrene, read-out: LD50 (the source's name); procedure, shortened: as §5
Mus musculus [13] = assay: Percent increase in mean life span in mice infected with leukemia P388/VCR, at 6.3 mg/Kg dose; assay type: functional; procedure, shortened: as §3
Mus musculus [14] = assay: Percent increase in mean life span relative to treatment with an equivalent dose of vincristine alone at 6.3 mg/kg in mice with vincristine-resistantmurine leukemia P388/VCR cells; assay type: functional; procedure, shortened: as §1
Mus musculus [15] = assay: Percent increase in mean life span relative to treatment with an equivalent dose of vincristine alone at 25 mg/kg in mice with vincristine-resistantmurine leukemia P388/VCR cells; assay type: functional; procedure, shortened: as §1
Mus musculus [16] = assay: Percent tumor growth inhibition against human epidermoid carcinoma KB/8.5 implanted subcutaneously in mice at 50 mg/kg of compound along with 8 mg/kg (DOX ) was determined; assay type: functional; procedure, shortened: as §2
Mus musculus [17] = assay: Percent increase in mean life span in mice infected with leukemia P388/VCR, at 25 mg/Kg dose; assay type: functional; procedure, shortened: as §3

SMILES: COc1ccc(C(C#N)(CCCCCN2CCc3cc(OC)c(OCCn4ccnc4)cc3C2)Sc2ccc(C)cc2)cc1OC (stereo in doubt; 39a)
- ILS at 50 mg/kg (Mus musculus [1]): 48%
- TGI (Mus musculus [2]): 46%
- ILS at 50 mg/kg (Mus musculus [3]): 71%
- Relative tumor growth (Mus musculus [4]): 67
- IC50 (S1B1-20 [5]; s1b1-20): 690 nM
- CC50 (S1B1-20 [6]): 14.7 µM
- ILS (Mus musculus [7]): 15%

SMILES: COc1cc2c(cc1OC)CN(CCCCCCC(Sc1ccc(C)cc1)c1ccc(OC)c(OCCn3ccnc3)c1)CC2 (stereo in doubt; 47)
- Relative tumor growth (Mus musculus [4]; 8 mg/kg): 80
- IC50 (S1B1-20 [5]; s1b1-20): 290 nM
- TGI (Mus musculus [8]): 56%
- CC50 (S1B1-20 [6]): 5.64 µM

SMILES: COc1ccc2c(c1)CCN(CCCCCC(C#N)(Sc1ccc(C)cc1)c1ccc(OC)c(OC)c1)C2 (configuration not stated)
- ILS at 12.5 mg/kg (Mus musculus [9]): 24%
- logP [10]: 6.64
- IC50 (S1B1-20 [5]; Homo sapiens, S1B1-20): 1920 nM
- ILS at 12.5 mg/kg (Mus musculus [11]): 56%
- CC50 [12]: 15.7 µM
- ILS (Mus musculus [7]): 26%

SMILES: COc1ccc(C(C#N)(CCCCCCCCN2CCc3cc(OC)c(OC)cc3C2)Sc2ccc(C)cc2)cc1OC (configuration not stated)
- ILS at 6.3 mg/kg (Mus musculus [13]): 34%
- logP [10]: 7.76
- IC50 (S1B1-20 [5]; Homo sapiens, S1B1-20): 360 nM
- ILS at 6.3 mg/kg (Mus musculus [14]): 8%
- CC50 [12]: 11.6 µM
- ILS (Mus musculus [7]): 24%

SMILES: COc1ccc(C(C#N)(CCCCCN2Cc3cc(OC)c(OC)cc3C2)Sc2ccc(C)cc2)cc1OC (stereo in doubt; 28a)
- ILS at 25 mg/kg (Mus musculus [15]): 41%
- TGI (Mus musculus [16]): 65%
- Relative tumor growth (Mus musculus [4]): 67
- logP [10]: 5.55
- IC50 (S1B1-20 [5]; s1b1-20): 810 nM
- CC50 (S1B1-20 [6]): 22.8 µM
- ILS at 25 mg/kg (Mus musculus [17]): 63%
- ILS (Mus musculus [7]): 15%

SMILES: COc1ccc(C(C#N)(CCCCCN2Cc3cc(OC)c(OC)cc3C2)Sc2ccc(C)cc2)cc1OC (stereo in doubt; 44)
- IC50 (S1B1-20 [5]; s1b1-20): 260 nM
- CC50 (S1B1-20 [6]): 11.4 µM

SMILES: COc1ccc(C(C#N)(CCCCCN2CCc3ccccc3C2)Sc2ccc(C)cc2)cc1OC (configuration not stated)
- ILS at 25 mg/kg (Mus musculus [15]): 11%
- logP [10]: 6.72
- IC50 (S1B1-20 [5]; Homo sapiens, S1B1-20): 2560 nM
- CC50 [12]: 24.7 µM
- ILS at 25 mg/kg (Mus musculus [17]): 27%
- ILS (Mus musculus [7]): 14%

SMILES: COc1ccc(C(C#N)(CCCCCCN2CCc3cc(OC)c(OC)cc3C2)Sc2ccc(C)cc2)cc1OC (configuration not stated)
- ILS at 12.5 mg/kg (Mus musculus [9]): 23%
- logP [10]: 6.71
- IC50 (S1B1-20 [5]; Homo sapiens, S1B1-20): 300 nM
- ILS at 12.5 mg/kg (Mus musculus [11]): 68%
- CC50 [12]: 13.5 µM
- ILS (Mus musculus [7]): 37%

SMILES: COc1ccc(C(C#N)(CCCCCN2Cc3cc(OC)c(OC)cc3C2)SC2CCCCC2)cc1OC (stereo in doubt; 28c)
- IC50 (S1B1-20 [5]; s1b1-20): 350 nM
- CC50 (S1B1-20 [6]): 15 µM
